What was measured:
Type in all cases: functional
[1] = test system: AGS; experiment: Antiproliferative activity against human AGS assessed as growth inhibition after 48 hrs by SRB assay
How it was run: (§1)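 Cells kept in RPMI 1640 with 10% FBS, nonessential amino acids and penicillin/streptomycin, seeded and cultured overnight. Six wells fixed with 10% TCA at drug addition (T0). Compound exposure 48 h, then TCA fixation, 0.4% SRB in 1% acetic acid 10 min at room temperature, dye dissolved in 10 mM Tris base, OD 515 nm. Growth computed from T0, control and treated readings. GI50 is the concentration giving 50% growth inhibition. Doxorubicin served as positive control.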

[2] = test system: A549; experiment: Antiproliferative activity against human A549 assessed as growth inhibition after 48 hrs by SRB assay; conditions: A549, 48 h; how it was run: as §1
[3] = test system: HT-29; experiment: Antiproliferative activity against human HT-29 assessed as growth inhibition after 48 hrs by SRB assay; conditions: HT-29, 48 h; how it was run: as §1
[4] = test system: PC-3; experiment: Antiproliferative activity against human PC3 assessed as growth inhibition after 48 hrs by SRB assay; conditions: PC-3, 48 h; how it was run: as §1

Row | Structure (SMILES) | GI50 [1] | GI50 [2] | GI50 [3] | GI50 [4]
1 | COc1cc(O)c(-c2oc3c(OC)c(OC)ccc3c(=O)c2OC)cc1O [DIPLOTRIN A] | > 10 µM | > 10 µM | > 10 µM | > 10 µM
2 | COc1ccc(-c2oc3c(OC)c(OC)ccc3c(=O)c2OC)cc1O [DIPLOTRIN B] | 1.7 µM | 2.7 µM | 7.5 µM | 20.8 µM
3 | COc1ccc2c(=O)cc(-c3cc(OC)c(OC)cc3O)oc2c1 [DIPLOTRIN C] | > 10 µM | > 10 µM | > 10 µM | > 10 µM

Continued, values first:

Row | GI50 [1] | GI50 [2] | GI50 [3] | GI50 [4] | Structure (SMILES)
4 | > 10 µM | > 10 µM | > 10 µM | > 10 µM | COc1ccc2c(c1O)COc1c-2oc2c(OC)c(OC)ccc2c1=O
5 | 24.8 µM | 20.3 µM | 4.1 µM | 2.3 µM | COc1cc([C@H]2Oc3cc(-c4cc(=O)c5c(O)cc(O)cc5o4)ccc3O[C@@H]2CO)cc(OC)c1O
6 | 0.01 µM | 0.27 µM | 0.12 µM | 0.09 µM | COc1cccc2c1C(=O)c1c(O)c3c(c(O)c1C2=O)C[C@@](O)(C(=O)CO)C[C@@H]3O[C@H]1C[C@H](N)[C@H](O)[C@H](C)O1 [DOXORUBICIN]
